Data from ChEMBL document CHEMBL2176913, “Haloarene derivatives of carbamazepine with reduced bioactivation liabilities: 2-monohalo and 2,8-dihalo derivatives” (J Med Chem, 2012).

Assays:
Hepatocyte [1] = assay: Drug metabolism in Wistar rat hepatocytes assessed as ratio of 10,11-epoxide metabolite level to parent compound level at 50 uM incubated for 6 hrs by HPLC and LC-MS/Ms method; assay type: ADME, cell-based
Outline: (§1)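 Hepatocytes freshly isolated from male rat liver by two-step collagenase perfusion; only cells with ≥80% viability (trypan blue) were used. Cells at 2 × 10^6 cells/mL were shaken at 37 °C for 6 h with substrate at 50 μM, added in methanol (1% final volume). Reactions were stopped with acetonitrile. Metabolites were identified against authentic standards and by ESI LC–MS. Ratios are metabolite:parent compound.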

Hepatocyte [2] = assay: Stability in Wistar rat hepatocytes assessed as metabolite formation at >200 uM incubated for 6 hrs by HPLC and LC-MS/Ms method; assay type: ADME, cell-based
Outline: (§2)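 Male rat hepatocytes were isolated by collagenase perfusion (≥80% viable) and suspended at 2 × 10^6 cells/mL. They were incubated 6 h at 37 °C with substrate at typically 50–1000 μM, added in methanol (1% final volume); one analogue was tested only at 50 and 200 μM, added in acetonitrile. The reaction was stopped with acetonitrile, and the supernatant was concentrated and analysed by HPLC-UV and ESI LC–MS.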

Hepatocyte [3] = assay: Drug metabolism in Wistar rat hepatocytes assessed as ratio of N-glucuronide metabolite level to parent compound level at 50 uM incubated for 6 hrs by HPLC and LC-MS/Ms method; assay type: ADME, cell-based; outline: as §1
Hepatocyte [4] = assay: Drug metabolism in Wistar rat hepatocytes assessed as ratio of O-sulfonate II metabolite level to parent compound level at 50 uM incubated for 6 hrs by HPLC and LC-MS/Ms method; assay type: ADME, cell-based; outline: as §1
Hepatocyte [5] = assay: Drug metabolism in Wistar rat hepatocytes assessed as ratio of epoxide N-glucuronide metabolite level to parent compound level at 50 uM incubated for 6 hrs by HPLC and LC-MS/Ms method; assay type: ADME, cell-based; outline: as §1
Hepatocyte [6] = assay: Stability in Wistar rat hepatocytes assessed as 10,11-epoxide N-glucuronide metabolite formation at 200 uM incubated for 6 hrs by HPLC and LC-MS/Ms method; assay type: ADME, cell-based; outline: as §2
Hepatocyte [7] = assay: Drug metabolism in Wistar rat hepatocytes assessed as ratio of O-sulfonate I metabolite level to parent compound level at 50 uM incubated for 6 hrs by HPLC and LC-MS/Ms method; assay type: ADME, cell-based; outline: as §1
Hepatocyte [8] = assay: Stability in Wistar rat hepatocytes assessed as 10,11-epoxide N-glucuronide metabolite formation at 100 uM incubated for 6 hrs by HPLC and LC-MS/Ms method; assay type: ADME, cell-based; outline: as §2
Hepatocyte [9] = assay: Stability in Wistar rat hepatocytes assessed as 10,11-epoxide N-glucuronide metabolite formation at 500 uM incubated for 6 hrs by HPLC and LC-MS/Ms method; assay type: ADME, cell-based; outline: as §2
Liver microsomes [10] = assay: Stability in human liver microsomes assessed as diol formation at 50 uM incubated for 60 mins by HPLC and LC-MS/Ms method; assay type: ADME, Microsome; conditions: 1 h
Outline: (§3)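 Pooled human liver microsomes (150 donors, both sexes), 1 mg/mL protein, with substrate at 50 μM and NADPH at 1 mM. Incubated in 0.1 M potassium phosphate, pH 7.4, for 60 min at 37 °C; controls lacked NADPH. The reaction was stopped with ice-cold acetonitrile, and the supernatant was dried, reconstituted in methanol/water and analysed by HPLC-UV and ESI LC–MS (4000 Qtrap).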

Liver microsomes [11] = assay: Stability in human liver microsomes assessed as oxidative defluorination at 50 uM incubated for 60 mins by HPLC and LC-MS/Ms method; assay type: ADME, Microsome; conditions: 1 h; outline: as §3
Liver microsomes [12] = assay: Drug metabolism in human liver microsomes assessed as 10,11 epoxidation level at 50 uM incubated for 60 mins by HPLC and LC-MS/Ms method; assay type: ADME, Microsome; conditions: 1 h; outline: as §3
[13] = Drug metabolism in human liver microsomes assessed as compound turnover at 50 uM incubated for 60 mins by HPLC and LC-MS/Ms method; assay type: ADME, Microsome; conditions: read-out: Drug metabolism; outline: as §3
Liver microsomes [14] = assay: Stability in human liver microsomes assessed as dioxygenated metabolite formation at 50 uM incubated for 60 mins by HPLC and LC-MS/Ms method; assay type: ADME, Microsome; conditions: 1 h; outline: as §3
Hepatocyte [15] = assay: Stability in Wistar rat hepatocytes assessed as 10,11-epoxide N-glucuronide metabolite formation at 1 mM incubated for 6 hrs by HPLC and LC-MS/Ms method; assay type: ADME, cell-based; conditions: 1000 µM; outline: as §2
Hepatocyte [16] = assay: Drug metabolism in Wistar rat hepatocytes assessed as GSH adduct formation at 50 uM incubated for 6 hrs by HPLC and LC-MS/Ms method; assay type: ADME, cell-based; outline: as §1

Compound	Ratio (Hepatocyte [1])	Stability (Hepatocyte [2])	Ratio (Hepatocyte [3])	Ratio (Hepatocyte [4])	Ratio (Hepatocyte [5])	Stability (Hepatocyte [6])	Stability (Hepatocyte [7])	Stability (Hepatocyte [4])	Stability (Hepatocyte [8])	Stability (Hepatocyte [9])	Stability (Liver microsomes [10])	Stability (Liver microsomes [11])	Drug metabolism (Liver microsomes [12])	metabolised at 1 h, 50 µM [13] [%]	Stability (Liver microsomes [14])	Stability (Hepatocyte [15])	Drug metabolism (Hepatocyte [16])	Ratio (Hepatocyte [7])
NC(=O)N1c2ccc(Cl)cc2C=Cc2cc(Cl)ccc21	0.14	Stable	0.22		0.21	Stable	Stable	Stable										
NC(=O)N1c2ccc(Br)cc2C=Cc2cc(Br)ccc21	0.19	Stable	0.27				Stable	Stable	Stable									
NC(=O)N1c2ccccc2C=Cc2ccccc21 [CARBAMAZEPINE]	0.52	Stable	0.63	0.32	0.24						Stable		Active	1	Stable	Stable	Active	0.08

Continued, values first:

Ratio (Hepatocyte [1])	Stability (Hepatocyte [2])	Ratio (Hepatocyte [3])	Ratio (Hepatocyte [4])	Ratio (Hepatocyte [5])	Stability (Hepatocyte [6])	Stability (Hepatocyte [7])	Stability (Hepatocyte [4])	Stability (Hepatocyte [8])	Stability (Hepatocyte [9])	Stability (Liver microsomes [10])	Stability (Liver microsomes [11])	Drug metabolism (Liver microsomes [12])	metabolised at 1 h, 50 µM [13] [%]	Stability (Liver microsomes [14])	Stability (Hepatocyte [15])	Drug metabolism (Hepatocyte [16])	Ratio (Hepatocyte [7])	Compound
0.28	Stable	0.784	0.41	0.15	Stable	Stable												NC(=O)N1c2ccccc2C=Cc2cc(F)ccc21
0.21	Stable	2.04		0.11		Stable	Stable		Stable									NC(=O)N1c2ccccc2C=Cc2cc(Cl)ccc21
						Stable	Stable											NC(=O)N1c2ccccc2C=Cc2cc(Br)ccc21
0.07	Stable	0.18		0.02		Stable	Stable		Stable	Stable	Stable	Active	1	Stable				NC(=O)N1c2ccc(F)cc2C=Cc2cc(F)ccc21
